From ChEMBL document CHEMBL4321823, “Benzyl Phenylsemicarbazides: A Chemistry-Driven Approach Leading to G Protein-Biased Dopamine D4 Receptor Agonists with High Subtype Selectivity” (J Med Chem, 2019)
Activity calls are given as the source filed them. No cut-off for these calls is given here.

Assays:
D(2) dopamine receptor [1] = biological target: T1, D(2) dopamine receptor (Homo sapiens, UniProt P14416); assay: Displacement of [3H] Spiperone from human D2L receptor expressed in CHO cells by competitive radioligand binding assay; assay type: cell-based
D(2) dopamine receptor [2] = biological target: T1, D(2) dopamine receptor; assay: Displacement of [3H] Spiperone from human D2S receptor expressed in CHO cells by competitive radioligand binding assay; assay type: cell-based
D(3) dopamine receptor = D(3) dopamine receptor (Homo sapiens, UniProt P35462); assay: Displacement of [3H] Spiperone from human D3 receptor expressed in CHO cells by competitive radioligand binding assay; assay type: cell-based
D(1A) dopamine receptor = D(1A) dopamine receptor (Homo sapiens, UniProt P21728); assay: Displacement of [3H] SCH23390 from D1 receptor (unknown origin)
D(1B) dopamine receptor = D(1B) dopamine receptor (Homo sapiens, UniProt P21918); assay: Displacement of [3H] SCH23390 from D5 receptor (unknown origin)
[3] = biological target: T2, Alpha-1A adrenergic receptor (Homo sapiens, UniProt P35348); assay: Displacement of [3H] prazosin from alpha1A adrenergic receptor (unknown origin)
T2 sequence (P35348 whole entry): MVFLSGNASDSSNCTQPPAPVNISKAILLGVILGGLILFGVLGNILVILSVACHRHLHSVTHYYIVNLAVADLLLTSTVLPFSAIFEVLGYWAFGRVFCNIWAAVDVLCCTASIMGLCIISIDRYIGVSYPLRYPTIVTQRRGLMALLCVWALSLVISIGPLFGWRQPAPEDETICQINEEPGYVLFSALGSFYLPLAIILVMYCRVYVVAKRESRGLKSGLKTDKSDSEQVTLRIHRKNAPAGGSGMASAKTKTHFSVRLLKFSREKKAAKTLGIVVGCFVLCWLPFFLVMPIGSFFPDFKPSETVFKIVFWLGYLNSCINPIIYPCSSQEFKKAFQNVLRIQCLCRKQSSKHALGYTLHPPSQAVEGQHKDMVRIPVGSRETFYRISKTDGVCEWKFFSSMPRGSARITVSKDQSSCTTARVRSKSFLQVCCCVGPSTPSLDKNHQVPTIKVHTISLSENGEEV

[4] = biological target: T3, Alpha-2A adrenergic receptor (Homo sapiens, UniProt P08913); assay: Displacement of [3H] RX821002 from alpha2A adrenergic receptor (unknown origin)
T3 sequence (P08913 whole entry): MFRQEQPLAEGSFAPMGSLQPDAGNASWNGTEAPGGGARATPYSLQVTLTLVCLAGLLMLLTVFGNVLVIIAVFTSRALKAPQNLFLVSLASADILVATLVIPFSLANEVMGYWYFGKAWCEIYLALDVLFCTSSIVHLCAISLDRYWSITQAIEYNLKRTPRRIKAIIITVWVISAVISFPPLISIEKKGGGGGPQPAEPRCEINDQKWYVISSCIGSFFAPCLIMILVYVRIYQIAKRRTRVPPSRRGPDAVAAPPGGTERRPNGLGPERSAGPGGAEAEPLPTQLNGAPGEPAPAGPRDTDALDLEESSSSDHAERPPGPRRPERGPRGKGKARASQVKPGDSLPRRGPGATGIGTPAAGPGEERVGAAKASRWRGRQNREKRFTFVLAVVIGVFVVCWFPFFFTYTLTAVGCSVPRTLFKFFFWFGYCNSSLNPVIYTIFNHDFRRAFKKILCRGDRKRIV

[5] = biological target: Beta-1 adrenergic receptor (Homo sapiens, UniProt P08588); assay: Displacement of [3H] CGP12177 from beta1 adrenergic receptor (unknown origin)
[6] = biological target: Beta-2 adrenergic receptor (Homo sapiens, UniProt P07550); assay: Displacement of [3H] CGP12177 from beta2 adrenergic receptor (unknown origin)
[7] = biological target: Delta-type opioid receptor (Homo sapiens, UniProt P41143); assay: Displacement of [3H] diprenorphine from delta opioid receptor (unknown origin)
[8] = biological target: Kappa-type opioid receptor (Homo sapiens, UniProt P41145); assay: Displacement of [3H] diprenorphine from kappa opioid receptor (unknown origin)
Method in brief: (§1)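 Radioligand competition binding; Ki given as mean ± SD from two individual experiments, each run in triplicate.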

Mu-type opioid receptor = Mu-type opioid receptor (Homo sapiens, UniProt P35372); assay: Displacement of [3H] diprenorphine from mu opioid receptor (unknown origin); method in brief: as §1
[9] = biological target: T4, Muscarinic acetylcholine receptor M1 (Homo sapiens, UniProt P11229); assay: Displacement of [3H] NMS from muscarinic M1 receptor (unknown origin); method in brief: as §1
T4 sequence (P11229 whole entry): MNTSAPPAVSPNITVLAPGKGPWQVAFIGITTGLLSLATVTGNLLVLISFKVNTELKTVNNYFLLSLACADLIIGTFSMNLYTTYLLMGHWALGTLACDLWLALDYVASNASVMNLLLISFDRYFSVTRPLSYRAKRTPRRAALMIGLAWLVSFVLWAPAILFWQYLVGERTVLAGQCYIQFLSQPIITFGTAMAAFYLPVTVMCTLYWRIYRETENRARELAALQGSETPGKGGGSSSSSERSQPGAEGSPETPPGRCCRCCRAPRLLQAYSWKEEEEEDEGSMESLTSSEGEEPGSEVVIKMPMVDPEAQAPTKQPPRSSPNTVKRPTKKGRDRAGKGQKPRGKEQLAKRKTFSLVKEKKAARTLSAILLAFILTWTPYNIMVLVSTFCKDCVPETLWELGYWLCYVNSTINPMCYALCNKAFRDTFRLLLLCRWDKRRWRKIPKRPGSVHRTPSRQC

[10] = biological target: T5, Muscarinic acetylcholine receptor M2 (Homo sapiens, UniProt P08172); assay: Displacement of [3H] NMS from muscarinic M2 receptor (unknown origin); method in brief: as §1
T5 sequence (P08172 whole entry): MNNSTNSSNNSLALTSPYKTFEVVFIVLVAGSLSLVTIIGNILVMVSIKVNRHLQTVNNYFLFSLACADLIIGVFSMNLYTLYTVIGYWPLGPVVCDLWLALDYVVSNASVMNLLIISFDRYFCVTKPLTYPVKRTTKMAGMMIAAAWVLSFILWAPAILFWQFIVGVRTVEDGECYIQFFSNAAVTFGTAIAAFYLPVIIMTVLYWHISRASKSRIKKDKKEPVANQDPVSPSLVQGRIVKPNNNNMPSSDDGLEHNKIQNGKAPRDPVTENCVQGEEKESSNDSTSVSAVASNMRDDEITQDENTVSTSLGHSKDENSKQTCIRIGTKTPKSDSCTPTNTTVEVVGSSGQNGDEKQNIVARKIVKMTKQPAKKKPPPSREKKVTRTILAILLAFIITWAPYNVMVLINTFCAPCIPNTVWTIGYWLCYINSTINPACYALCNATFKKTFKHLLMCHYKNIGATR

[11] = biological target: Muscarinic acetylcholine receptor M3 (Homo sapiens, UniProt P20309); assay: Displacement of [3H] NMS from muscarinic M3 receptor (unknown origin); method in brief: as §1
[12] = biological target: T6, 5-hydroxytryptamine receptor 1A (Homo sapiens, UniProt P08908); assay: Displacement of [3H] WAY100635 from 5HT1A receptor (unknown origin); method in brief: as §1
T6 sequence (P08908 whole entry): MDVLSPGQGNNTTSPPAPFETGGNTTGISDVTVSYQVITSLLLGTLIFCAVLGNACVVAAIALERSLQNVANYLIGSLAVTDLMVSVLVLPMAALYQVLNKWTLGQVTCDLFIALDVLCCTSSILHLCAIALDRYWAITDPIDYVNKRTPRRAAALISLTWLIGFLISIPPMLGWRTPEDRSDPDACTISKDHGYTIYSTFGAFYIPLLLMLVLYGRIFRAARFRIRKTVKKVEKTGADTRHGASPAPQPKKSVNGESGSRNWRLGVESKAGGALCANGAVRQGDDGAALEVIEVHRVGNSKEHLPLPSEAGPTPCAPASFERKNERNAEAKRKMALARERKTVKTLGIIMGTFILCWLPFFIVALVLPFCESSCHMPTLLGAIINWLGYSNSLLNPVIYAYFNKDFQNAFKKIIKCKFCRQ

[13] = biological target: 5-hydroxytryptamine receptor 2A (Homo sapiens, UniProt P28223); assay: Displacement of [3H] Ketanserin from 5HT2A receptor (unknown origin)
[14] = biological target: T7, Alpha-1A adrenergic receptor (Homo sapiens) (UniProt P35348); assay: Antagonist activity at human alpha1A adrenergic receptor expressed in HEK293T cells assessed as accumulation of inositol monophosphate using d2-labelled IP1 conjugate incubated for 60 mins by HTRF assay; assay type: functional, cell-based
T7 sequence (whole entry): T2 sequence (P35348 whole entry)

[15] = Drug metabolism in Sprague-Dawley rat liver microsomes assessed as unchanged remaining parent compound at 20 uM measured after 120 mins in presence of NADPH by LC-ESI-MS analysis; assay type: ADME, Microsome; details: read-out: Drug metabolism
[16] = Drug metabolism in Sprague-Dawley rat liver microsomes assessed as metabolite formation at 20 uM measured after 120 mins in presence of NADPH by LC-ESI-MS analysis; assay type: ADME, Microsome; details: 2 h
D(4) dopamine receptor [17] = biological target: T8, D(4) dopamine receptor (Homo sapiens, UniProt P21917); assay: Displacement of [3H] Spiperone from human D4.4 receptor expressed in CHO cells by competitive radioligand binding assay; assay type: cell-based
T8 sequence (P21917 whole entry): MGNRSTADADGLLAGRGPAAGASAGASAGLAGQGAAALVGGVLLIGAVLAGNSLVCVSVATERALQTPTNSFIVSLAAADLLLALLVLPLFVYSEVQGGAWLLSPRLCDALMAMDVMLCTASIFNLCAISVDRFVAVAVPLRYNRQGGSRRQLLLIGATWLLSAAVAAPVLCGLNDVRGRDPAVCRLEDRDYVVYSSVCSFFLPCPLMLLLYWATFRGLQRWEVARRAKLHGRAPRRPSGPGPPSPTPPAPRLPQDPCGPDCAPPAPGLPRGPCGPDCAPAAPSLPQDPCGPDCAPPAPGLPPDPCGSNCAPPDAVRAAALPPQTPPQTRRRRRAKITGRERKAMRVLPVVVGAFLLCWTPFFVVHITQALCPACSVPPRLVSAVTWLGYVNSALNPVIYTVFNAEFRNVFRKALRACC

Homo sapiens [18] = species on record: Homo sapiens; assay: Selectivity index, ratio of Ki for displacement of [3H] Spiperone from human D2L receptor expressed in CHO cells to Ki for displacement of [3H] Spiperone from human D4.4 receptor expressed in CHO cells; assay type: cell-based
Method in brief: (§2)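 Competition binding against [3H]spiperone on membranes of CHO cells stably expressing cloned human D2L, D2S, D3 or D4.4 receptors. Ki from monophasic curve fits; mean ± SEM of three to seven experiments, each in triplicate. Selectivity calculated as Ki(D2L, D2S or D3) divided by Ki(D4.4).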

Homo sapiens [19] = species on record: Homo sapiens; assay: Selectivity index, ratio of Ki for displacement of [3H] Spiperone from human D2S receptor expressed in CHO cells to Ki for displacement of [3H] Spiperone from human D4.4 receptor expressed in CHO cells; assay type: cell-based; method in brief: as §2
Homo sapiens [20] = species on record: Homo sapiens; assay: Selectivity index, ratio of Ki for displacement of [3H] Spiperone from human D3 receptor expressed in CHO cells to Ki for displacement of [3H] Spiperone from human D4.4 receptor expressed in CHO cells; assay type: cell-based; method in brief: as §2
D(4) dopamine receptor [21] = biological target: T8, D(4) dopamine receptor; assay: Agonist activity at human D4 receptor expressed in HEK293T cells co-expressing G-alphaqi assessed as accumulation of inositol monophosphate using d2-labelled IP1 conjugate incubated for 90 mins by HTRF assay; assay type: functional, cell-based
D(4) dopamine receptor [22] = biological target: T8, D(4) dopamine receptor; assay type: cell-based, HEK293
D(4) dopamine receptor [23] = biological target: T8, D(4) dopamine receptor; assay: Antagonist activity at […] D4 receptor (unknown origin) expressed in HEK293 cells co-expressing beta-arrestin2 assessed as inhibition of quinpirole-induced beta-arrestin2 recruitment preincubated for 30 mins followed by quinpirole addition and further incubated for 6 hrs by Path-Hunter assay; assay type: cell-based

T1 sequence (P14416 whole entry): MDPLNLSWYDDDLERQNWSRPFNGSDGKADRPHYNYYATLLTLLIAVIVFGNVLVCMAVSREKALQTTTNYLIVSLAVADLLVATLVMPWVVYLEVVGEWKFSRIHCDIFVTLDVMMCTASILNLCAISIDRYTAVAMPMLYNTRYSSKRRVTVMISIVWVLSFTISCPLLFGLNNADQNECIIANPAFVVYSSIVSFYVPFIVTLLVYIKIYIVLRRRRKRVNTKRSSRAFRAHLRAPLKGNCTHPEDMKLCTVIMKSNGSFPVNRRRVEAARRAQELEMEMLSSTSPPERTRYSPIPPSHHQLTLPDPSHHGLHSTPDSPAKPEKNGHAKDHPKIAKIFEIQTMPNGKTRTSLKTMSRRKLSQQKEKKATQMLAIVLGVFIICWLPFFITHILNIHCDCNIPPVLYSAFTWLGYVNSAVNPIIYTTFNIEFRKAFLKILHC
D(3) dopamine receptor, sequence (P35462 whole entry): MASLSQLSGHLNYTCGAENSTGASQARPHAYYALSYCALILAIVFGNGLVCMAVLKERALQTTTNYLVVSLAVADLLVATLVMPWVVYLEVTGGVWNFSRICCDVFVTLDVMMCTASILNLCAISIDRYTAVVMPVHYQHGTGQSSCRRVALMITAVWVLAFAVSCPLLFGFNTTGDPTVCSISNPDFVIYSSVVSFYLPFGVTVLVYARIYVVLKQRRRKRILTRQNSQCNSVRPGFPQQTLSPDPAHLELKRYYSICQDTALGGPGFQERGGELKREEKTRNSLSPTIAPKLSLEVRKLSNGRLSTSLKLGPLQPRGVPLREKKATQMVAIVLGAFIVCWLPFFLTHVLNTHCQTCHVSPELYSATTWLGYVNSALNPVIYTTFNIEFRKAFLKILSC
5-hydroxytryptamine receptor 2A, sequence (P28223 whole entry): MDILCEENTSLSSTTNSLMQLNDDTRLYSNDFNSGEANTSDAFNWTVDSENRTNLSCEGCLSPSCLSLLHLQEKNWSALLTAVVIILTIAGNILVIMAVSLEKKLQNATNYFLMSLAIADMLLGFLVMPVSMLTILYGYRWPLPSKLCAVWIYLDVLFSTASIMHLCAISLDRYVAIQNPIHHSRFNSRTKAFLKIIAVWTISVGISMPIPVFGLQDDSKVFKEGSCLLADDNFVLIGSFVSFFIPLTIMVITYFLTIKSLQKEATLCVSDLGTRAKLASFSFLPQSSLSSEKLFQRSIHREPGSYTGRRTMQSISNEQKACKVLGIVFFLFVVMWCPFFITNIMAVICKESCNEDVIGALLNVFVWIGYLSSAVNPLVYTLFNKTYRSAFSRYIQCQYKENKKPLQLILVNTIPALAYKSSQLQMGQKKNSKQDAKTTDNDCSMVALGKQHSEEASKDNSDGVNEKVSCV
Mu-type opioid receptor, sequence (P35372 whole entry): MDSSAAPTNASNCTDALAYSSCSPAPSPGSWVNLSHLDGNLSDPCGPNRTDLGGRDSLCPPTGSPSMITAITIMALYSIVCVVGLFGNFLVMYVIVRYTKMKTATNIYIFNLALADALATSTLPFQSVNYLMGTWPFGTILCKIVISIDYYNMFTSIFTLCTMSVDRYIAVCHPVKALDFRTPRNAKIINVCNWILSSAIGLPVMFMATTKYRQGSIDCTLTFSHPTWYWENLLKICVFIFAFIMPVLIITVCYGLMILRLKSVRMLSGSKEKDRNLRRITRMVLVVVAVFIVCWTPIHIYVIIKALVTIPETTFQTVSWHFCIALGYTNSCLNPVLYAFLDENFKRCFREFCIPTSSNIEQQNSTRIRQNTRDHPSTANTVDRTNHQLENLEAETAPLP
Kappa-type opioid receptor, sequence (P41145 whole entry): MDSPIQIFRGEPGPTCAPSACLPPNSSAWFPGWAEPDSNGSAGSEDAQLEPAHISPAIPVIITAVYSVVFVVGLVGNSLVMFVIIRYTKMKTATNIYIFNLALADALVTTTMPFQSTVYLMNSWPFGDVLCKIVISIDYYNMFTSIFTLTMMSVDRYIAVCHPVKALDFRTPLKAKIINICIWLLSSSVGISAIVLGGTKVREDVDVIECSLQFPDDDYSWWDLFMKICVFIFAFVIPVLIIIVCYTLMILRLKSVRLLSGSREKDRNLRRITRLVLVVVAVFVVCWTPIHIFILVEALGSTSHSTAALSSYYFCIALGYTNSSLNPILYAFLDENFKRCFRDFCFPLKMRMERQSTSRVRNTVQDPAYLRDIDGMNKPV
D(1B) dopamine receptor, sequence (P21918 whole entry): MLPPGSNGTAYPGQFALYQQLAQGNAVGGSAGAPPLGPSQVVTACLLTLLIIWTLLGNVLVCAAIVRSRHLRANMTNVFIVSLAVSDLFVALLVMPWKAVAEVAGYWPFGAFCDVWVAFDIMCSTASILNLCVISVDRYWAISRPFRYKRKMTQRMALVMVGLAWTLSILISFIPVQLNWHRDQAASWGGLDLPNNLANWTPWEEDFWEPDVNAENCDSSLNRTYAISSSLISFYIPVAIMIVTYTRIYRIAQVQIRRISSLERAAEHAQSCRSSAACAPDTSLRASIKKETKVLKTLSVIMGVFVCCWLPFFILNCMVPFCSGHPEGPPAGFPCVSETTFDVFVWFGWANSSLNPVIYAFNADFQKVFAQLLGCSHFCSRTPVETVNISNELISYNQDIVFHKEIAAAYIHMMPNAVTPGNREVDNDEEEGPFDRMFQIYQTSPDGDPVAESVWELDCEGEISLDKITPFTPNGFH
Delta-type opioid receptor, sequence (P41143 whole entry): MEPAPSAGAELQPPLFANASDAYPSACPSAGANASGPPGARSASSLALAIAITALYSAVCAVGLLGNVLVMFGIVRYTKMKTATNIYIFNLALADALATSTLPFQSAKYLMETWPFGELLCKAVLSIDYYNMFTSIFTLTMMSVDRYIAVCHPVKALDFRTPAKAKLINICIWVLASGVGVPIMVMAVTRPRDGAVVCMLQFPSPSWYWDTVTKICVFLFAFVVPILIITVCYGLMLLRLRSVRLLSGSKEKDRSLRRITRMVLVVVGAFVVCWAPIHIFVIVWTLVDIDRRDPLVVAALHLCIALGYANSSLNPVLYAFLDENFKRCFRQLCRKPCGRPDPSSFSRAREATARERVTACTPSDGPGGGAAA
Beta-1 adrenergic receptor, sequence (P08588 whole entry): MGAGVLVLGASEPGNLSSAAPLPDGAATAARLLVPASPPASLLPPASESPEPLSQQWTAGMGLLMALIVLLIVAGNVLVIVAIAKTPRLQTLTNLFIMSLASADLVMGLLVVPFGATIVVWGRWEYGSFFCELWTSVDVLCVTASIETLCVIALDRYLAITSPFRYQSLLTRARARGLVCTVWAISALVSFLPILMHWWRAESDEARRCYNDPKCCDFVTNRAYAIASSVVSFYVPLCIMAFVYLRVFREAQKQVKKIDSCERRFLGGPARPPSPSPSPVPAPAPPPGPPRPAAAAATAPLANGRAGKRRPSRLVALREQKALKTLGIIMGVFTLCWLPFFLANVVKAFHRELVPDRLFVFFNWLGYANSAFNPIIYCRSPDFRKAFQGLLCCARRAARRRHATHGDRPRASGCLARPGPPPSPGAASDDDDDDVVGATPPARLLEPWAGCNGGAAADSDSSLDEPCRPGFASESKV
Beta-2 adrenergic receptor, sequence (P07550 whole entry): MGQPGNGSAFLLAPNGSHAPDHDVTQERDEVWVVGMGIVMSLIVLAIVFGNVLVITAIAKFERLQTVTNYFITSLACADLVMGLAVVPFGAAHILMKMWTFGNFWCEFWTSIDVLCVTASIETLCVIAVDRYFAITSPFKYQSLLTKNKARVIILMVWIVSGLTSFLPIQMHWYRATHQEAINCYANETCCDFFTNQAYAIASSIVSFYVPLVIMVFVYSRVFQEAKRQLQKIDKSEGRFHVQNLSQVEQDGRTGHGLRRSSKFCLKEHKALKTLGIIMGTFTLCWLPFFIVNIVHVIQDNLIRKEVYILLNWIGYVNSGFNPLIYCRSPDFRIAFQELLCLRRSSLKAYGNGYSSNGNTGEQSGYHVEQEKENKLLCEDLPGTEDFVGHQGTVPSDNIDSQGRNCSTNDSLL
D(1A) dopamine receptor, sequence (P21728 whole entry): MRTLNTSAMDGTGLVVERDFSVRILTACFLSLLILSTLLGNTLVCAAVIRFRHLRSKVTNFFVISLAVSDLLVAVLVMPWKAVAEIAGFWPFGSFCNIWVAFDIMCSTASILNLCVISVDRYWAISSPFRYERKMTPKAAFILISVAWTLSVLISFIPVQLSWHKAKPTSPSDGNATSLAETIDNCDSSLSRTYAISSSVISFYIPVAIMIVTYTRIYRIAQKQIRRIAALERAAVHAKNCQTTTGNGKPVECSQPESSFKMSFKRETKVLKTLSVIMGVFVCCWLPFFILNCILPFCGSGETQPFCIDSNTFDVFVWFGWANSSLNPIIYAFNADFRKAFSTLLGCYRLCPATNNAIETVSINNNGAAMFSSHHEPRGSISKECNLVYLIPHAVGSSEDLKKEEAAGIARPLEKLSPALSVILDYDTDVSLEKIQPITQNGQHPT
Muscarinic acetylcholine receptor M3, sequence (P20309 whole entry): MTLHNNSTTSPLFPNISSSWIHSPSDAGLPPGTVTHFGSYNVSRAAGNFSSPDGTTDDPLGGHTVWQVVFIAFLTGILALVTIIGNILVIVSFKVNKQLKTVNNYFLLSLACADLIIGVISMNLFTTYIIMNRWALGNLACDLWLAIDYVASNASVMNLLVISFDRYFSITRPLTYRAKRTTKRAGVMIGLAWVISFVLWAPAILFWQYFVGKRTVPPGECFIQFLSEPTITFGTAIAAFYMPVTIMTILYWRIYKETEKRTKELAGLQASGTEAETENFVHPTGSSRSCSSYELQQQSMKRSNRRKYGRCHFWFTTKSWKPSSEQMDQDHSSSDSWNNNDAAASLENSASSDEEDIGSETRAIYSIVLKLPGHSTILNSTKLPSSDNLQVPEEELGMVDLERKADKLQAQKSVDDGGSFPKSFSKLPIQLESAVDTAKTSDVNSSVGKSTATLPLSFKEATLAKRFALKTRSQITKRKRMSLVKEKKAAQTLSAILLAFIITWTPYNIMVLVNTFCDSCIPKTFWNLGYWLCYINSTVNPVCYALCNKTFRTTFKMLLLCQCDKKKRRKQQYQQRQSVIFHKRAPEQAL

COc1ccccc1N1CCN(CCCNC(=O)NN(Cc2ccccc2)c2ccccc2)CC1
Ki (D(2) dopamine receptor [1]): 77 nM
Ki (D(2) dopamine receptor [2]): 73 nM
Ki (D(3) dopamine receptor): 170 nM
Ki (D(1A) dopamine receptor): 200 nM
Ki (D(1B) dopamine receptor): 340 nM
Ki [3]: 1.7 nM
Ki [4]: 400 nM
Ki [5]: 13000 nM
Ki [6]: 1800 nM
Ki [7]: 10000 nM
Ki [8]: 3900 nM
Ki (Mu-type opioid receptor): 2000 nM
Ki [9]: 25000 nM
Ki [10]: 14000 nM
Ki [11]: 25000 nM
Ki [12]: 17 nM
Ki [13]: 65 nM
Activity [14]: inactive
remaining at 2 h, 20 µM [15]: 10%
Drug metabolism [16]: Metabolite_Detected

COc1ccccc1N1CCN(CCCNC(=O)NN(Cc2ccccc2)c2ccc(F)cc2)CC1
Ki (D(2) dopamine receptor [1]): 6.6 nM
Ki (D(2) dopamine receptor [2]): 4.3 nM
Ki (D(3) dopamine receptor): 25 nM
Ki (D(4) dopamine receptor [17]): 0.55 nM
Ratio Ki (Homo sapiens [18]): 12
Ratio Ki (Homo sapiens [19]): 7.8
Ratio Ki (Homo sapiens [20]): 45
EC50 (D(4) dopamine receptor [21]): 1.8 nM
EC50 (D(4) dopamine receptor [22]): 340 nM
IC50 (D(4) dopamine receptor [23]): 49 nM
